An excerpt weighted towards active compounds, which were near 2.6% of everything screened.
OXTR agonist: agonists of human oxytocin receptor | P30559 | CHO-OTR cells, Fluo-8 calcium fluorescence; normalized: DMSO 0%, oxytocin 100% | activation, % at 3 µM | actives 0.32% (n = 320,000);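 active = activation above the mean of all tested compounds plus 3 SD, cutoff set per screening run, cut at about 20% in these data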;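 also: peak over basal fluorescence ratio from a 100 s FLIPR kinetic read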
OXTR potentiator: potentiators of human oxytocin receptor; P30559; CHO-OTR cells, Fluo-8 calcium fluorescence, potentiator mode; 0% = oxytocin EC15, 100% = EC100; activation, % at 3 µM; actives 0.061% (n = 320,000);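 active = activation above that plate's cutoff, the mean activation of tested compounds plus 3 SD, cut at about 6.6% in these data, passing the limit was not always enough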;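 also: 100% uses oxytocin at 75 nM as the full agonist control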
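System: human OTR in CHO cells; Also added: sub-maximal oxytocin, roughly EC15; Timing: compound 6 min at room temperature before oxytocin, 100 s read; Technique: Fluo-8 intracellular calcium fluorescence, ex 470-495, em 515-575 nm; Controls: oxytocin EC15 low and EC100 high; Replication: singlicate.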
V1R ag counter: activates human V1a receptor in oxytocin agonist counter-screen | P37288 | CHO-V1R cells, Fluo-8 calcium fluorescence, agonist mode; 0% DMSO, 100% 3 nM vasopressin | activation, % at 3 µM | actives 0.25% (n = 320,000) | AID 2797;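 active = activation above the mean activation of all tested compounds plus 3 SD, per screening run, cut at about 20% in these data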;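 also: signal is peak over basal fluorescence ratio across a 100 second FLIPR read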
Target sequence (P37288 whole entry, looked up): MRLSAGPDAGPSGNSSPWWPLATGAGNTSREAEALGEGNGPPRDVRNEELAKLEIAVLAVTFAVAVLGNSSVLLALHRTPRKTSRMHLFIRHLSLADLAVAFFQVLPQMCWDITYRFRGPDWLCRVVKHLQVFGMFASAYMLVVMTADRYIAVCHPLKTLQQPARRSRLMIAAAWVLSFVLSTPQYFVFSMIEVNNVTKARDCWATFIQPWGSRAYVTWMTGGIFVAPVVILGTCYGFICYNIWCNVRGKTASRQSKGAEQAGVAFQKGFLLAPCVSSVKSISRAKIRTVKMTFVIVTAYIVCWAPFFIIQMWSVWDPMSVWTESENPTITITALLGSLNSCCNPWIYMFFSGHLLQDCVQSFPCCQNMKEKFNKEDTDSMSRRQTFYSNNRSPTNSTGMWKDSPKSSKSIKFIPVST
CHO parental Ca: signal in parental CHO cells, OX1R antagonist counter-screen. actives 0.63% (n = 330,000). inhibition, % at 5.6 µM. parental CHO-K1, ATP-induced calcium, Fluo-8 fluorescence;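 active = inhibition above that plate's mean sample inhibition plus 3 SD, cut at about 26% in these data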;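 also: 0% = ATP-challenged DMSO wells and 100% = DMSO wells without ATP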
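Material: parental CHO cells / Compound: single nominal dose of 5.6 µM per compound / Signal: Fluo-8 fluorescence / Replicates: singlicate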
OX1R antag-1: antagonists of human orexin 1 receptor (OX1R). O43613. OX1R-expressing cells, FRET antagonist read-out. inhibition, % at 6.6 µM. actives 1.8% (n = 330,000). AID 485270; in the data active = inhibition mostly above about 38%, no sharp cut-off; inactive = mostly below about 40%;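 also: 0% = agonist challenge alone and 100% = reference antagonist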
OX1R antag-2: human HCRTR1 antagonism; inhibition, % at 5 µM; CHO/OX1R cells, Fluo-8 calcium fluorescence, orexin A; actives 0.43% (n = 330,000); AID 434989; O43613;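 active = inhibition above its plate's threshold, mean inhibition of all tested compounds on the plate plus 3 SD, cut at about 37% in these data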;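 also: 0% = orexin A challenge wells and 100% = SB-334867-A antagonist wells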
OX1R HTRF confirm: confirmation of human orexin 1 receptor antagonists, HTRF format. actives 49% (n = 1,800). inhibition, % at 6.6 µM. OX1R-expressing cells, HTRF antagonist assay. shares compounds with OX1R antag-1; in the data active = inhibition above about 55%;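 also: CHO cells expressing OX1R stimulated with orexin A at about EC80; 0% = agonist challenge alone and 100% = reference antagonist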
CHO-K1 HTRF cnt: signal in parental CHO-K1 cells, OX1R antagonist counter-screen. HTRF counterscreen. inhibition, % at 6.6 µM. actives 48% (n = 1,800). shares compounds with OX1R antag-1; in the data active = inhibition above about 17%;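 also: 0% = agonist challenge with vehicle and 100% = vehicle alone without agonist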
* marks the source's active call; other numbers are inactive results; nt = no result shown.

SMILES	OXTR agonist	OXTR potentiator	V1R ag counter	CHO parental Ca	OX1R antag-1	OX1R antag-2	OX1R HTRF confirm	CHO-K1 HTRF cnt
Cc1cc2c(ccc3c2no[n+]3[O-])nn1	0	-9	0	-6	166*	-10	51	76*
COc1cccc2cc(-c3cn4ccc(C)cc4n3)c(=O)oc12	1	-1	0	-3	86*	-13	91*	9
CCCCN(C(=O)c1ccc([N+](=O)[O-])s1)c1c(N)n(CC(C)C)c(=O)[nH]c1=O	-1	-18	-1	-1	29	-8	nt	nt
O=C(Nc1ccccc1)C1CCCCN1S(=O)(=O)c1ccccc1 (stereo not given)	-2	-6	-1	-8	80*	11	60*	2
O=Nc1ccc(O)c2ncccc12	0	2	0	-7	105*	0	45	39*
CSc1nc(C)c(CCO)c(=O)[nH]1	0	-3	0	-8	10	-9	nt	nt
O=C(O)CCC(=O)Nc1nc2nc(-c3ccccc3)cc(-c3ccccc3)n2n1	0	-2	1	-15	109*	-11	25	15
CCc1cc[n+](C2=C([O-])c3ccccc3C(=O)/C2=N\S(=O)(=O)c2cccs2)cc1	0	-4	1	-12	149*	-17	56*	80*
C=CCOC1=CS(=O)(=O)N(Cc2ccc(Br)cc2)c2ccc(Br)cc21	nt	nt	nt	-12	1	-2	nt	nt
CN1C2=CC=CC=CC2=[N+](C)C12C([N+](=O)[O-])=CC(=[N+]([O-])[O-])C=C2[N+](=O)[O-] (stereo not given)	1	-11	1	-8	14	-7	nt	nt
CSc1ncccc1C(=O)NC1CCN(Cc2ccccc2)CC1	0	-1	2	-5	10	-7	nt	nt
COc1ccc(OC)c(CN2CCN(C(=O)c3cccc(S(=O)(=O)Nc4ccc(C)cc4)c3)CC2)c1	-1	-3	1	-35	8	-51	nt	nt
O=C(CSc1ncccn1)NCC1CCCO1 (stereo not given)	-1	-2	0	3	2	-12	nt	nt
COCCCn1c(=N)c(C(=O)NCC2CCCO2)cc2c(=O)n3ccccc3nc21 (stereo not given)	-1	-9	0	-18	93*	-12	48	65*
Cc1cc(C)nc(NC(=O)/C=C/c2ccccc2Cl)c1	-2	3	-1	-22	48	-7	nt	nt
CN(C)CCNC(=O)C(=O)NCC1OCCN1S(=O)(=O)c1ccc([N+](=O)[O-])cc1 (stereo not given)	-1	-11	-1	-7	89*	-1	41	60*
N#Cc1cc2c(=O)n3ccccc3nc2n(CCCn2ccnc2)c1=N	0	1	0	-4	82*	-22	48	68*
O=C(O)c1ccc(Nc2cc(Cl)c3nonc3c2[N+](=O)[O-])cc1	0	-4	1	-16	96*	-14	62*	98*
O=C(Nc1ccc(F)cc1)Nc1csc2ccccc12	7	-14	7	12	29	18	nt	nt
O=C(CNC(=O)c1ccccc1)c1ccccc1	0	1	0	-11	85*	-18	15	-4
Cc1ccc(N2CC(C(=O)Nc3ccc(S(=O)(=O)Nc4ncccn4)cc3)CC2=O)cc1C (stereo not given)	0	3	0	5	5	-3	nt	nt
CC1=C(C(=O)OCc2ccccc2)C(c2ccc(C)o2)C2=C(CCCC2=O)N1 (stereo not given)	-2	-19	0	-13	17	-21	nt	nt
Cc1ccc(C(=O)/C=C2\NCC(C)NC2=O)cc1 (stereo not given)	-1	-11	0	-14	78*	-17	40	18*

Compound activity deposited in PubChem by The Scripps Research Institute Molecular Screening Center.
